The source made the active and inactive calls. No cut-off for these calls is given here.
Columns and labels:
[1] = Induction of glucose consumption in mouse C2C12 cells at 10 uM measured after 12 hrs by glucose oxidase method (reference value: 100 %); type: functional
Outline: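 Differentiated C2C12 myotubes were switched to DMEM containing 2.75 g/L glucose and treated for 12 h at 37 °C, with cell-free blank wells as reference. Glucose left in the medium was measured by the GOD-POD method at 570 nm. Consumption was derived by subtraction and expressed as percentage of the DMSO group.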

[2] = Metabolic stability in ICR/CD-1 mouse liver microsomes assessed as half life preincubated for 5 mins followed by NADPH addition and measured up to 45 mins by LC/MS analysis; type: ADME, Microsome; settings: time 50 min
Outline: (§1)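 Compound was preincubated with mouse (ICR/CD-1) or human liver microsomes in potassium phosphate buffer at 37 °C for 5 min, then NADPH was added to start the reaction. Samples were quenched with acetonitrile containing tolbutamide internal standard at 0, 5, 15, 30 and 45 min. Parent compound measured by LC/MS; ketanserin served as control.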

[3] = Metabolic stability in ICR/CD-1 mouse liver microsomes assessed as compound remaining preincubated for 5 mins followed by NADPH addition and measured up to 45 mins by LC/MS analysis; type: ADME, Microsome; settings: time 50 min, read-out: Stabilty; outline: as §1
[4] = Inhibition of bovine heart mitochondrial complex 1 at 5 to 20 uM measured every minute for 2 hrs by microplate reader based assay; type: tissue-based, Bos taurus; settings: cattle, dose 5-20 µM
Outline: (§2)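 Bovine heart mitochondria in detergent were captured on a complex I antibody-coated plate for 2 h at room temperature. Phospholipids were added, then complex I solution with compound, rotenone control or DMSO. NADH oxidation was followed as the fall in A340, read every minute for at least 2 h at 30 °C.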

[5] = Metabolic stability in human liver microsomes assessed as compound remaining preincubated for 5 mins followed by NADPH addition and measured up to 45 mins by LC/MS analysis; type: ADME, Microsome; settings: time 50 min, read-out: Stabilty; outline: as §1
[6] = Metabolic stability in human liver microsomes assessed as half life preincubated for 5 mins followed by NADPH addition and measured up to 45 mins by LC/MS analysis; type: ADME, Microsome; settings: time 50 min; outline: as §1
[7] = test system: C2C12; assay: Activation of AMPK in mouse C2C12 cells assessed as increase in AMPK phosphorylation at Thr172 residue at 10 uM measured after 2 hrs by Western blot analysis; type: cell-based; settings: filed as activator
Outline: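 C2C12 myoblasts differentiated in DMEM with 2% horse serum for 5-7 days until myotubes formed. Treated for 2 h, either at 10 μM or across a concentration range, or at 10 μM over a time course. RIPA lysates (~30 µg protein) blotted for p-AMPK/AMPK and p-ACC/ACC, detected by ECL. The p-AMPK/AMPK ratio is expressed as fold of the DMSO vehicle.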

[8] = test system: Mus musculus; assay: Hypoglycemic activity in 6 hrs fasted normal lean C57BL/6 mouse assessed as improved glucose tolerance at 10 mg/kg, ig pretreated for 2 hrs followed by glucose challenge and measured up to 90 mins post glucose challenge starting from 120 mins prior to compound treatment by IPGTT; type: functional, organism-based; settings: time 210.0 min
[9] = test system: A549; assay: Activation of AMPK in human A549 cells harboring mutant LKB1; type: cell-based; settings: filed as activator
[10] = test system: Mus musculus; assay: Activation of AMPK in normal lean C57BL/6 mouse assessed as increase in phosphorylated ACC level in skeletal muscle at 100 mg/kg, ig administered for 4 weeks by Western blot analysis; type: functional, organism-based; settings: Skeletal muscle tissue
Outline: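 Male C57BL/6 mice, 9 weeks old, dosed intragastrically once daily for 4 weeks alongside vehicle controls. Heart and skeletal muscle were homogenized in RIPA buffer with protease/phosphatase inhibitors and centrifuged at 10,600 g for 20 min. About 30 µg protein was blotted for p-AMPK and p-ACC and detected by ECL.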

[11] = Metabolic stability in ICR/CD-1 mouse liver microsomes assessed as intrinsic clearance preincubated for 5 mins followed by NADPH addition and measured up to 45 mins by LC/MS analysis; type: ADME, Microsome; settings: time 50 min, read-out: CLH
Outline: (§3)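 Compound and liver microsomes in preheated potassium phosphate buffer, held at 37 °C for 5 min. Reaction started with NADPH and stopped at 0, 5, 15, 30 and 45 min with acetonitrile containing tolbutamide internal standard. Samples centrifuged at 6000 rpm for 15 min, supernatant analysed by LC/MS. Ketanserin run as assay control. Performed by a contract lab.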

[12] = Metabolic stability in human liver microsomes assessed as intrinsic clearance preincubated for 5 mins followed by NADPH addition and measured up to 45 mins by LC/MS analysis; type: ADME, Microsome; settings: time 50 min, read-out: CLH; outline: as §3
[13] = Inhibition of mitochondrial complex 1 in human HepG2 cells assessed as increase in ADP/ATP ratio at 0.5 uM; type: cell-based; settings: hepg2, 0.5 µM
Outline: (§4)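 HepG2 cells treated with 10 μM or 0.5 μM compound, or DMSO. Cellular ADP:ATP and AMP:ATP ratios were measured. Three replicates, given as mean ± SD and compared by Student's t test.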

[14] = Inhibition of mitochondrial complex 1 in human HepG2 cells assessed as increase in AMP/ATP ratio at 0.5 uM; type: cell-based; settings: hepg2, 0.5 µM; outline: as §4
[15] = test system: Mus musculus; assay: Hypoglycemic activity in 6 hrs fasted normal lean C57BL/6 mouse assessed as reduction in blood glucose level at 100 mg/kg, ig pretreated for 2 hrs followed by glucose challenge and measured up to 90 mins post glucose challenge starting from 120 mins prior to […] by IPGTT; type: functional, organism-based; settings: time 210.0 min
Outline: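 C57BL/6 mice (male, 8-10 weeks, n=6 per group) fasted 6 h, then given compound or vehicle intragastrically. Two hours later, 20% glucose was injected i.p. at 2 g/kg. Tail-vein glucose read by glucometer at -120, 0, 20, 40, 60 and 90 min, and net AUC calculated. Doses were 25, 50 and 100 mg/kg.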

[16] = Inhibition of bovine heart mitochondrial complex 1 at 10 uM measured every minute for 2 hrs by microplate reader based assay; type: tissue-based, Bos taurus; settings: cattle; outline: as §2

## CC(C)(Oc1ccc(Cl)cc1)C(=O)Nc1ccc(OCc2ccc(C(F)(F)F)cc2)cc1
[1]
  Activity: 156.1%
[2]
  half-life: > 120 min
[3]
  remaining at 0.75 h: 91%
[4]
  inhibition (INH): Active
[5]
  remaining at 0.75 h: 93%
[6]
  half-life: > 120 min

## Cc1ccc(COc2ccc(NC(=O)C(C)(C)Oc3ccc(Cl)cc3)cc2)cc1
[1]
  Activity: 102.2%

## CC(C)(Oc1ccc(Cl)cc1)C(=O)Nc1ccc(OCc2ccc(Br)cc2)cc1
[1]
  Activity: 112.7%

## CC(C)(Oc1ccc(Cl)cc1)C(=O)N1CCC(NC(=O)Nc2ccc(F)c(Cl)c2)CC1
[1]
  Activity: 116.7%

## CC(C)(Oc1ccc(Cl)cc1)C(=O)Nc1ccc(OCc2ccc(F)cc2)cc1
[1]
  Activity: 107.6%

## CCOC(=O)c1ccc(NC(=O)NC2CCN(C(=O)C(C)(C)Oc3ccc(Cl)cc3)CC2)cc1
[1]
  Activity: 126.1%

## CC(C)(Oc1ccc(Cl)cc1)C(=O)N1CCC(NC(=O)Nc2ccc(Cl)cc2)CC1
[1]
  Activity: 104.1%
[7]
  Activity: Active

## O[C@@H]1CO[C@H]2[C@@H]1OC[C@H]2Oc1nc2nc(-c3ccc(-c4ccccc4)cc3)c(Cl)cc2[nH]1
[8]
  Activity: Active
[7]
  Activity: Active
[9]
  Activity: Active
[10]
  Activity: Active

## O=C(c1ccc(F)cc1)C1CCN(CCn2c(=O)[nH]c3ccccc3c2=O)CC1 [KETANSERIN]
[11]
  CLint scaled: 258 mL/min/kg
[2]
  half-life: 21 min
[12]
  CLint scaled: 71 mL/min/kg
[6]
  half-life: 25 min

## Cc1ccc(NC(=O)NC2CCN(C(=O)C(C)(C)Oc3ccc(Cl)cc3)CC2)cc1
[1]
  Activity: 93.7%

## CC(C)(Oc1ccc(Cl)cc1)C(=O)N1CCC(NC(=O)Nc2ccc(F)cc2)CC1
[1]
  Activity: 119.3%
[7]
  Activity: Active

## CC(C)(Oc1ccc(Cl)cc1)C(=O)Nc1ccc(OCc2ccc(S(C)(=O)=O)cc2)cc1
[1]
  Activity: 144.4%
[7]
  Activity: Active

## COc1ccc(NC(=O)NC2CCN(C(=O)C(C)(C)Oc3ccc(Cl)cc3)CC2)cc1
[1]
  Activity: 134.4%

## CC(C)(Oc1ccc(Cl)cc1)C(=O)N1CCC(NC(=O)Nc2ccc(C(F)(F)F)cc2)CC1
[1]
  Activity: 137.2%
[7]
  Activity: Active
[4]
  inhibition (INH): Not Active

## COc1ccc(COc2ccc(NC(=O)C(C)(C)Oc3ccc(Cl)cc3)cc2)cc1
[1]
  Activity: 134.7%

## CC(C)(Oc1ccc(Cl)cc1)C(=O)Nc1ccc(OCc2ccc(OC(F)(F)F)cc2)cc1
[1]
  Activity: 133.4%

## CC(C)(Oc1ccc(Cl)cc1)C(=O)Nc1ccc(OCc2ccc(C(C)(C)C)cc2)cc1
[1]
  Activity: 105.3%

## COc1ccc(C(=O)C2CCN(C(=O)c3ccc(C(=O)NC4CCN(Cc5ccc(C#N)cc5)CC4)cn3)CC2)cc1
[13]
  inhibition (INH): Active
[14]
  inhibition (INH): Active

## CC(C)(Oc1ccc(Cl)cc1)C(=O)N1CCC(NC(=O)Nc2ccc([N+](=O)[O-])cc2)CC1
[1]
  Activity: 115.4%

## CC(C)(Oc1ccc(Cl)cc1)C(=O)Nc1ccc(OCc2ccc(C(=O)O)cc2)cc1
[1]
  Activity: 116.5%

## CC(C)(Oc1ccc(Cl)cc1)C(=O)Nc1ccc(OCc2ccc(Cl)cc2)cc1
[1]
  Activity: 129%
[7]
  Activity: Active

## CC(C)(Oc1ccc(Cl)cc1)C(=O)N1CCC(NC(=O)Nc2ccc(C(=O)O)cc2)CC1
[1]
  Activity: 117.7%

## O=C(COc1ccc(C(=O)c2ccccc2)cc1)NC1CCN(Cc2ccccc2)CC1
[1]
  Activity: 132.4%
[7]
  Activity: Active
[15]
  Activity: Active
[16]
  inhibition (INH): Active

## CC(C)(Oc1ccc(Cl)cc1)C(=O)N1CCC(NC(=O)Nc2ccc(Br)cc2)CC1
[1]
  Activity: 127.3%

## CC(C)(Oc1ccc(Cl)cc1)C(=O)N1CCC(NC(=O)Nc2ccc(OC(F)(F)F)cc2)CC1
[1]
  Activity: 104.2%

## COC(=O)c1ccc(COc2ccc(NC(=O)C(C)(C)Oc3ccc(Cl)cc3)cc2)cc1
[1]
  Activity: 124.7%

## CC(C)(Oc1ccc(Cl)cc1)C(=O)N1CCC(NC(=O)Nc2ccccc2)CC1
[1]
  Activity: 118%

## CC(C)(Oc1ccc(Cl)cc1)C(=O)N1CCC(NC(=O)Nc2ccccc2C(F)(F)F)CC1
[1]
  Activity: 116.1%

## CC(C)(Oc1ccc(Cl)cc1)C(=O)N1CCC(NC(=O)Nc2cccc(C(F)(F)F)c2)CC1
[1]
  Activity: 91%

## CC(C)(Oc1ccc(Cl)cc1)C(=O)N1CCC(NC(=O)Nc2ccc(C#N)cc2)CC1
[1]
  Activity: 116.2%

Source: ChEMBL document CHEMBL4765352, “Discovery of AdipoRon analogues as novel AMPK activators without inhibiting mitochondrial complex I” (Eur J Med Chem, 2020)
